Screening data from PubChem.
In the library only some 3.1% were active in any assay of this set; here they are far more common.
rCAG RNA binder: molecules binding r(CAG) RNA repeats; r(CAG) RNA repeat, TO-PRO-1 dye displacement fluorescence; inhibition, % at 3 µM; hit rate 1.3% among 370,000; AID 651821;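 active means inhibition above the plate cutoff, the mean of all test compounds on that plate plus 3 SD, cut at about 35% in these data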;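 further: higher means more dye released from RNA so lower well fluorescence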
ATG4B inhibitor: ATG4B (human) cysteine protease inhibition | hit rate 0.51% among 340,000 | Q9Y4P1 | ATG4B cleavage of LC3-PLA2, NBD-HPC fluorescence, 1 h | inhibition, % at 8.33 µM; in the data active means inhibition above about 40%
UHRF1 MBD2 ctr: UHRF1 methyl-DNA binding inhibition. hit rate 0.75% among 370,000. UHRF1 binding to methylated oligo, TR-FRET. inhibition, % at 4.4 µM; in the data active means inhibition above about 21%;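 further: UHRF1 SRA domain binding a hemimethylated CpG hairpin DNA probe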
MBD2 inh: blocks human MBD2 binding to methylated DNA | Q9UBB5 | inhibition, % at 4.4 µM | TR-FRET, MBD2 binding to methylated oligonucleotide | hit rate 0.31% among 370,000 | AID 686964; in the data active means inhibition above about 13%
LEDGF integ inh: blocks HIV-1 LEDGF/p75-dependent DNA integration. TR-FRET IN-LEDGF/p75 DNA integration, Eu/Cy5. inhibition, % at 3.7 µM. hit rate 0.64% among 370,000. AID 743269;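 active means inhibition above the screen-wide mean plus 3 SD, cut at about 13% in these data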;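 further: signal is the Cy5 over europium emission ratio at 671 and 618 nm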
CSN deneddyl inh: CSN deneddylation inhibition | Q92905 | Purified CSN, SCF-Nedd8-OG deneddylation, fluorescence polarization | inhibition, % at 12.5 µM | hit rate 0.38% among 360,000;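 active means pattern-corrected inhibition above about 35%, with an unprinted fluorescence ratio check between 0.5 and 1.5, limit read from the data, passing the limit was not always enough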
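Test system: purified human Csn5 enzyme expressed in HEK293T cells. Amount: 0.24 nM enzyme. Reagent: SCFSkp2-Nedd8OG substrate at 10 nM final. Schedule: 90 min incubation of compound, enzyme and substrate at room temperature. Detection: fluorescence polarization. Read-out: % inhibition of substrate cleavage by Csn5.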
Hits are given with their value; n = inactive; x = not tested or not shown.

SMILES	rCAG RNA binder	ATG4B inhibitor	UHRF1 MBD2 ctr	MBD2 inh	LEDGF integ inh	CSN deneddyl inh
CCC(C(=O)N1CCN(S(C)(=O)=O)CC1)c1ccccc1 (stereo unspecified)	n	n	n	n	n	n
Cc1[nH][nH]c(=O)c1C(c1ccc(-c2ccc(F)cc2)o1)c1c(C)[nH][nH]c1=O	n	n	n	n	25	n
COc1ccc(S(=O)(=O)c2c(N)n(Cc3ccco3)c3nc4ccccc4nc23)cc1	n	n	n	n	14.6	n
COCCCNC(=O)C[C@H]1C[C@@]2(C(=O)OC)C(=C[C@H](C(C)C)O[C@@H]2C2CC2)N(CCc2ccc(OC)c(OC)c2)C1=O	n	x	n	n	n	x
CCc1ccc(N2CSC3=C(C#N)C(c4cccs4)CC(=O)N3C2)cc1 (stereo unspecified)	x	n	x	x	x	35.6
CCOc1ncccc1C(=O)N1CCN(C(=O)c2ccccc2)CC1	n	n	21.0	n	n	n
CCC(C)NC(=O)CSc1nnc(-c2cc(OC)c(OC)c(OC)c2)o1 (stereo unspecified)	n	x	n	n	n	x
C=C(C)/C=C1/CN(Cc2ccc3c(c2)OCO3)C(=N)N1C(=O)OCc1ccccc1	n	x	n	n	n	x
C=CCn1c(SCC(=O)O)nc2sc(CC)cc2c1=O	n	n	n	n	n	n
Cc1cc(C)c(C(=O)COC(=O)c2cccc(S(=O)(=O)NCc3ccccc3)c2)cc1C	n	n	n	n	n	n
CN(C)c1ccc(/C=N/NC(=O)c2cc(-c3ccc4c(c3)OCO4)n[nH]2)cc1	n	n	n	n	n	42
CCN1CCN(c2ccc(S(=O)(=O)N3CCCCC3)cc2NC(=O)CC(C)c2ccccc2)CC1 (stereo unspecified)	n	n	52	n	n	n
COc1cc(/C=C(/C#N)c2nc3ccccc3[nH]2)ccc1Oc1ncccc1[N+](=O)[O-]	n	n	n	n	n	n
Cc1ccccc1OCCCN1CCC(C(O)(c2ccccc2)c2ccccc2)CC1	n	x	n	n	n	x
CCCCCC[C@@H](CN(CCCC)S(C)(=O)=O)c1ccccc1	n	x	n	n	n	x
COC(=O)Cc1cc(=O)n(-c2nc3ccccc3[nH]2)[nH]1	42	n	n	n	n	n
CCc1cccc(CC)c1NC(=O)C(CC)Sc1nc2ccsc2c(=O)n1CCC(=O)O (stereo unspecified)	n	x	n	n	n	n
c1ccc(CN2CCN(c3ncnc4sccc34)CC2)cc1	x	x	n	n	n	x
COc1ccc(N=Cc2cc(Cc3ccccc3Cl)cc([N+](=O)[O-])c2O)cc1OC	x	94	x	x	x	n
N#CC(C#N)=Cc1cccn1-c1ccc(C(=O)O)cc1	n	n	43	n	n	n
CC(C)(C)N(Cc1cn(Cc2ccccc2)nn1)S(=O)(=O)c1ccc(N2CCCC2)cc1Br	n	x	n	n	n	x
O=C(N/N=C/c1cc2c(cc1Cl)OCO2)c1cccc(Br)c1	n	n	39	n	n	n
CN(C)S(=O)(=O)N1CCN(CC(=O)Nc2ccc(Br)cc2)CC1	n	n	22	n	n	n
CCN1CCN(c2nc3c(C)cccn3c(=O)c2/C=C(\C#N)S(=O)(=O)c2ccc(Cl)cc2)CC1	n	n	n	n	n	n
COc1ccc(NC(=O)CN2CCN(S(=O)(=O)N(C)C)CC2)cc1	n	n	n	n	n	n
SMILES	rCAG RNA binder	ATG4B inhibitor	UHRF1 MBD2 ctr	MBD2 inh	LEDGF integ inh	CSN deneddyl inh
COC(=O)[C@]12C[C@H](CC(=O)NCc3cccs3)C(=O)N(CCc3ccc(OC)c(OC)c3)C1=C[C@H](C1CCCC1)O[C@@H]2C	n	x	n	n	n	x
CCOC(=O)N1CCN(C(=O)C[C@H]2C[C@@]3(C(=O)OC)C(=C[C@H](COCc4ccccc4)O[C@@H]3C)N(Cc3ccc(Cl)cc3Cl)C2=O)CC1	n	x	n	n	n	x
Cc1cc(C(=O)O[C@@H]2CCC[C@@]3(C(=O)N(Cc4ccccc4)c4ccccc43)[C@H]2NC(=O)CCc2ccccc2)no1	n	x	n	n	n	x
CCOC(=O)C1=CCC(c2ccccc2)N(S(=O)(=O)c2ccccc2C)C1 (stereo unspecified)	n	x	n	n	n	91.7
Nc1c(C(=O)N/N=C/c2ccc(Cl)cc2)cnn1-c1ccccc1	n	n	n	n	n	118.5
O=C(NC1CCCCN(Cc2cccc(F)c2)C1=O)c1ccc(-c2ccccc2)cc1 (stereo unspecified)	n	x	n	n	n	x
CCOC(=O)[C@]12CCCCC/C=C\1N(CCc1ccc(Cl)cc1)C(=O)[C@H]2CC(=O)NCC12CC3CC(CC(C3)C1)C2	n	x	n	n	n	x
CN(C(=O)c1ccc(C#N)cc1)c1nnc(-c2ccccn2)s1	n	n	n	n	n	n
